Drawing on the array DNA melting data of Ke et al. (doi:10.1101/2024.01.08.574731), this text covers Tm and folding enthalpy for 73 sequences.

Data set [1] is described as follows: melting temperature; fluorescence melt of hairpins on a sequencing array, two-state fit, raised by 9.35 °C to match UV melts. The settings on record: sodium 0.088 M. An outline of the steps:
(§1)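 Bootstrapped two-state fits yielded melting temperature and folding enthalpy for library hairpins. Cy3 fluorescence, with annealed Cy3 and quencher oligos, was imaged on a sequenced MiSeq flow cell in 50 mM Na-HEPES pH 8.0, 25 mM NaCl in 2.5 °C steps up to 60 °C, and normalised to pre-quench Cy3 and to control constructs. Four replicates were combined by inverse variance, and fitted temperatures were raised by 9.35 °C to match UV melts.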

Data set [2] in a line: folding enthalpy; higher = less favourable; fluorescence melt of hairpins on a sequencing array, two-state fit. The settings on record: sodium 0.088 M. An outline of the steps: as §1

As to GCCCTCGAAAGAGGTGGC ((((((....)))..))), the Tm in data set [1] worked out at 48.4 °C. In data set [2], the folding enthalpy was -17.7 kcal/mol.
For the sequence GCCCTCGGAAACGAGAGC ((.((((....)))).)), the Tm in data set [1] came to 49.1 °C. The folding enthalpy in data set [2] was -27.2 kcal/mol.
In the case of GCCCTCGGAAACGAGGAC (.(((((....))))).), the Tm in data set [1] came to 50.3 °C. Also, the folding enthalpy in data set [2] was -13.4 kcal/mol.
The corresponding values for GCCCTGCCGAAAGGCGGC (((..(((....)))))) are 54.9 °C and -9.83 kcal/mol.
The corresponding values for GCCCTGCGAAAGCACGGC (((.(((....))).))) are 52 °C and -39.6 kcal/mol.
The corresponding values for GCCCTGCGAAAGCAGAGC ((.((((....)))).)) are 60.4 °C and -18.8 kcal/mol.
Turning to GCCCTGCGAAAGCCGGGC ((((.((....)).)))), the Tm in data set [1] is 69 °C. Besides, the folding enthalpy in data set [2] was -32.9 kcal/mol.
For the sequence GCCCTGCGAAAGCGGTGC ((.(.((....)).).)), in data set [1], the Tm was 48 °C. In data set [2], the folding enthalpy is -20.2 kcal/mol.
Regarding GCCCTGCGAAAGCTAGGC (((..((....))..))), the Tm in data set [1] was 55.2 °C. Besides, the folding enthalpy in data set [2] is -20.3 kcal/mol.
For GCCCTGCGAAAGCTGAGC ((.(.((....)).).)), the Tm in data set [1] is 47.2 °C. Moreover, the folding enthalpy in data set [2] was -13.9 kcal/mol.
Take GCCCTTCGAAAGAATGGC (((.(((....))).))): the Tm in data set [1] was found to be 47.4 °C. Besides, the folding enthalpy in data set [2] was -34.3 kcal/mol.
The corresponding values for GCCCTTGGAAACGAGGGC (((((.(....).))))) are 57.5 °C and -41.4 kcal/mol.
The corresponding values for GCCGAACGAAAGTTGGC (((.(((....)))))) are 57.2 °C and -32.3 kcal/mol.
The corresponding values for GCCGAAGGAAACCTCGGC (((((.(....).))))) are 54.6 °C and -34.6 kcal/mol.
As to GCCGACCGAAAGGTGGC (((.(((....)))))), the Tm in data set [1] was 62 °C. Moreover, the folding enthalpy in data set [2] is -34 kcal/mol.
The corresponding values for GCCGACGAAAGTCAGGC ((((((....))).))) are 64.1 °C and -39.5 kcal/mol.
Take GCCGACGAAAGTCATGGC ((((((....)))..))): in data set [1], the Tm turned out to be 51.6 °C. Besides, the folding enthalpy in data set [2] was -34.5 kcal/mol.
As to GCCGACGAAAGTCCAGGC ((((((....)))..))), the Tm in data set [1] was found to be 51.7 °C. Besides, the folding enthalpy in data set [2] was -25.2 kcal/mol.
The corresponding values for GCCGACGAAAGTCCGGC ((((((....))).))) are 61.2 °C and -31.1 kcal/mol.
With GCCGACGAAAGTCTGGC ((((((....))).))), in data set [1], the Tm is 58.2 °C. Further, the folding enthalpy in data set [2] is -34.6 kcal/mol.
With GCCGACGGAAACGCCAGC ((.(.((....)).).)), in data set [1], the Tm was 33.8 °C. In addition, the folding enthalpy in data set [2] is -13.3 kcal/mol.
GCCGACGGAAACGTCAGC ((.((((....)))).)): the Tm in data set [1] was determined as 49.6 °C. Besides, the folding enthalpy in data set [2] was -23.6 kcal/mol.
The corresponding values for GCCGACTCGAAAGAGGGC (((..(((....)))))) are 47.1 °C and -23.1 kcal/mol.
The corresponding values for GCCGAGAAATCGGC (((((....))))) are 64.8 °C and -28.4 kcal/mol.
The corresponding values for GCCGAGCGAAAGCAGGGC (((..((....))..))) are 57.2 °C and -26.3 kcal/mol.
GCCGAGCGAAAGCCCTGC ((.(.((....)).).)): the Tm in data set [1] is 33.5 °C. The folding enthalpy in data set [2] was -13.7 kcal/mol.
On to GCCGAGCGAAAGCCTGGC (((..((....))..))), for which the Tm in data set [1] is 62.6 °C. In data set [2], the folding enthalpy was -17 kcal/mol.
Turning to GCCGAGCGAAAGCTGAGC ((..(((....)))..)), the Tm in data set [1] turned out to be 51.2 °C. Moreover, the folding enthalpy in data set [2] was -11.2 kcal/mol.
The corresponding values for GCCGAGCGAAAGCTGCGC ((..(((....)))..)) are 56.4 °C and -17.8 kcal/mol.
The corresponding values for GCCGAGGGAAACCTCAGC ((.((((....)))).)) are 43.1 °C and -23.7 kcal/mol.
The corresponding values for GCCGATCCGAAAGGAGGC (((..(((....)))))) are 52.7 °C and -36.8 kcal/mol.
With GCCGATGGAAACATCGAC (.(((((....))))).), the Tm in data set [1] worked out at 48 °C. Further, the folding enthalpy in data set [2] was -16.3 kcal/mol.
As for GCCGCACCGAAAGGTGGC (((..(((....)))))), the Tm in data set [1] amounted to 53.5 °C. Besides, in data set [2], the folding enthalpy was -8.56 kcal/mol.
Consider GCCGCACGAAAGTGGGC (((.(((....)))))), for which, in data set [1], the Tm came out at 62.8 °C. Further, in data set [2], the folding enthalpy is -20.9 kcal/mol.
The corresponding values for GCCGCAGCGAAAGCTGGC (((..(((....)))))) are 56.7 °C and -9.6 kcal/mol.
As for GCCGCAGGAAACTGCAGC ((.((((....)))).)), in data set [1], the Tm came out at 49 °C. Moreover, in data set [2], the folding enthalpy was -19 kcal/mol.
Turning to GCCGCCGAAAGGCGAGGC ((((((....)))..))), the Tm in data set [1] worked out at 60.6 °C. In addition, the folding enthalpy in data set [2] was -14.4 kcal/mol.
In the case of GCCGCCGAAAGGCTAGGC ((((((....)))..))), in data set [1], the Tm was 60.5 °C. The folding enthalpy in data set [2] was -27.9 kcal/mol.
With GCCGCGCGAAAGCATGGC (((..((....))..))), the Tm in data set [1] was found to be 60.1 °C. The folding enthalpy in data set [2] was -26.7 kcal/mol.
GCCGCGCGAAAGCCCTGC ((.(.((....)).).)): the Tm in data set [1] stood at 28.6 °C. The folding enthalpy in data set [2] is -12.1 kcal/mol.
The corresponding values for GCCGCGCGAAAGCGACGC ((..(((....)))..)) are 55.1 °C and -11.9 kcal/mol.
Take GCCGCGCGAAAGCGCAGC ((.((((....)))).)): the Tm in data set [1] was determined as 64 °C. Besides, the folding enthalpy in data set [2] is -15.2 kcal/mol.
The corresponding values for GCCGCGCGAAAGCTGGGC (((..((....))..))) are 56.3 °C and -20 kcal/mol.
The corresponding values for GCCGCTCCGAAAGGAGGC (((..(((....)))))) are 55.4 °C and -9.81 kcal/mol.
As for GCCGCTGGAAACAGCGAC (.(((((....))))).), the Tm in data set [1] is 52.6 °C. Also, the folding enthalpy in data set [2] was -13.9 kcal/mol.
With GCCGGAGGAAACCCCGGC (((((.(....).))))), the Tm in data set [1] was 59.6 °C. In addition, in data set [2], the folding enthalpy was -36 kcal/mol.
Consider GCCGGCGAAAGCCAAGGC ((((((....)))..))), for which the Tm in data set [1] stood at 65.3 °C. Also, the folding enthalpy in data set [2] is -22.8 kcal/mol.
The corresponding values for GCCGGCGAAAGCCCTGGC ((((((....)))..))) are 56.6 °C and -16.2 kcal/mol.
The corresponding values for GCCGGCGAAAGCCTCGGC ((((((....)))..))) are 53.3 °C and -19.9 kcal/mol.
Take GCCGGCGGAAACGCCAGC ((.((((....)))).)): in data set [1], the Tm was found to be 58.5 °C. Moreover, the folding enthalpy in data set [2] was -15.4 kcal/mol.
The corresponding values for GCCGGCTCGAAAGAGGGC (((..(((....)))))) are 46.9 °C and -19.2 kcal/mol.
The corresponding values for GCCGGGACGAAAGTCGGC (((..(((....)))))) are 60.9 °C and -29.8 kcal/mol.
The corresponding values for GCCGGGCGAAAGCACTGC ((.(.((....)).).)) are 50.8 °C and -18.6 kcal/mol.
In the case of GCCGGGCGAAAGCAGGGC (((..((....))..))), the Tm in data set [1] turned out to be 62.2 °C. In addition, the folding enthalpy in data set [2] is -29 kcal/mol.
The corresponding values for GCCGGGCGAAAGCATGGC (((..((....))..))) are 64.9 °C and -26.8 kcal/mol.
The corresponding values for GCCGGGCGAAAGCCCAGC ((.((((....)))).)) are 64.8 °C and -15.8 kcal/mol.
GCCGGGCGAAAGCCCCGC ((.((((....)))).)): in data set [1], the Tm is 54.4 °C. The folding enthalpy in data set [2] was -16.2 kcal/mol.
The corresponding values for GCCGGGCGAAAGCCCTGC ((.((((....)))).)) are 57.2 °C and -14.9 kcal/mol.
The corresponding values for GCCGGGCGAAAGCCGAGC ((..(((....)))..)) are 57.4 °C and -14.8 kcal/mol.
Consider GCCGGGCGAAAGCCGTGC ((..(((....)))..)), for which, in data set [1], the Tm was 50.2 °C. Moreover, the folding enthalpy in data set [2] is -13.7 kcal/mol.
GCCGGGCGAAAGCGTGGC (((..((....))..))): in data set [1], the Tm came to 65.9 °C. Further, the folding enthalpy in data set [2] is -36.4 kcal/mol.
As to GCCGGGCGAAAGCTAGGC (((..((....))..))), in data set [1], the Tm is 66.6 °C. Further, the folding enthalpy in data set [2] was -34.4 kcal/mol.
The corresponding values for GCCGGGGGAAACCCCGAC (.(((((....))))).) are 51.8 °C and -13.2 kcal/mol.
Regarding GCCGTACCGAAAGGTGGC (((..(((....)))))), the Tm in data set [1] came out at 53.8 °C. Besides, in data set [2], the folding enthalpy is -25.1 kcal/mol.
The corresponding values for GCCGTACGAAAGTAAGGC (((.(((....))).))) are 60.1 °C and -36.6 kcal/mol.
The corresponding values for GCCGTAGCGAAAGCTGGC (((..(((....)))))) are 55.6 °C and -31.5 kcal/mol.
The corresponding values for GCCGTAGGAAACTGCGGC ((((.((....)).)))) are 61.6 °C and -37.3 kcal/mol.
As for GCCGTCGAAAGACAAGGC ((((((....)))..))), in data set [1], the Tm was determined as 55.2 °C. In data set [2], the folding enthalpy was -32.8 kcal/mol.
For the sequence GCCGTCGAAAGACAGGC ((((((....))).))), the Tm in data set [1] worked out at 65.2 °C. Besides, the folding enthalpy in data set [2] was -27 kcal/mol.
Regarding GCCGTCGAAAGACATGGC ((((((....)))..))), the Tm in data set [1] came to 52.1 °C. Besides, in data set [2], the folding enthalpy was -23.9 kcal/mol.
With GCCGTCGAAAGACTGGC ((((((....))).))), the Tm in data set [1] turned out to be 56.4 °C. For the same sequence, the folding enthalpy in data set [2] is -33.4 kcal/mol.
Consider GCCGTCGGAAACAACGGC (((((.(....).))))), for which the Tm in data set [1] turned out to be 53.9 °C. The folding enthalpy in data set [2] was -47.5 kcal/mol.
The corresponding values for GCCGTCGGAAACGACAGC ((.((((....)))).)) are 53 °C and -16.6 kcal/mol.
